The text below walks through data of ChEMBL document CHEMBL1135487, “Structure-activity relationship for enhancement of paracellular permeability across Caco-2 cell monolayers by 3-alkylamido-2-alkoxypropylphosphocholines” (J Med Chem, 2002).

Structures are written as SMILES.

The nature of assay [1]: Concentration to decrease mitochondrial dehydrogenase vs concentration to decrease TEER (IC50/EC50). The class given is functional. Put shortly: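 Ratio of two values measured on Caco-2 cells (passage 45–55). IC50: cells grown 96 h, exposed 20 min to phospholipid in HBSS, MTT added for 120 min more, SDS/HCl-isobutanol stop, absorbance 590 nm. EC50: 20–22-day monolayers (TEER 600–800 Ω·cm²), 20 min apical exposure in HBSS at room temperature, 50% TEER fall vs untreated. Triplicates.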

Assay [2] concerns Caco-2. Nature of the assay: Increase in the mannitol flux by 10-fold (EC10x) of the control value. The class given is functional, Homo sapiens. Summed up: (§1)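 Caco-2 monolayers on filters, TEER 600–800 Ω·cm². Enhancer at 0.01–5.0 mM in HBSS applied apically for 20 min, then washed out. Apical side then given 0.1 mM [3H]mannitol, 37 °C, sink conditions. Basolateral samples taken at 20, 40, 60 and 90 min and counted by liquid scintillation. EC10x = concentration raising mannitol permeability 10-fold over control; triplicate.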

Assay [3] has as its system Caco-2. Nature of the assay: Decrease in the trans-epithelial electrical resistance(TEER) in Caco-2 cell monolayers. It counts as functional, cell-based. The conditions noted are these: Homo sapiens. Summed up: (§2)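 Caco-2 cells (passage 45–55) grown on 1.0 cm² polycarbonate filters for 20–22 days and equilibrated 1 h in HBSS (25 mM HEPES, 25 mM glucose, pH 7.4) at 37 °C; monolayers with TEER 600–800 Ω·cm² used. Compound applied apically in HBSS at various concentrations for 20 min at room temperature. TEER read by voltohmmeter, blank filter subtracted. EC50 = concentration cutting TEER 50% versus untreated; triplicate, mean ± SD.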

Assay [4] relates to Caco-2. Nature of the assay: Critical Micelle Concentration (CMC) determined by fluorescence assay using DPH as a probe. The class given is functional, Homo sapiens. Summed up:
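Aqueous phosphocholine solutions over a concentration range received DPH (1 µL of 10 mM stock in THF per 2 mL). They were held 30 min in the dark at room temperature, then fluorescence was read (ex 365, em 460 nm). CMC was taken as the intersection of linear fits below and above the intensity inflection; mean of triplicates.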

Assay [5] concerns Caco-2. Nature of the assay: Concentration to increase the mannitol flux by 10-fold (EC10x) of the control value. It counts as functional, Homo sapiens. Put shortly:
as §1

Assay [6] concerns Caco-2. Nature of the assay: Concentration to decrease the transepithelial electrical resistance (TEER) in Caco-2 cell monolayers. The conditions noted are these: Homo sapiens. It counts as functional, cell-based. Summed up: as §2

Usually EC50 stands for the concentration needed to bring the measured effect to its halfway point. A lower EC50 goes with greater potency. In turn, `CCCCCCCCCCCC(=O)NCC(COP(=O)([O-])OCC[N+](C)(C)C)OCCCCCC` (centres undefined) showed a Potency index in assay [1] of 0.84. In assay [2], the EC10x came out at 1.01 mM. In assay [3], the EC50 amounted to 190 µM.
Regarding `CCCCCCCCCCCCCCOC(CNC(=O)CCCCCCCCC)COP(=O)([O-])OCC[N+](C)(C)C` (centres undefined), the EC10x in assay [2] was above 2 mM. The compound also gave a half-maximal effective concentration (EC50) in assay [3] above 2000 µM.
Taken in the same sequence, the figures for `CCCCCCCCCCCCCCCC(=O)NCC(COP(=O)([O-])OCC[N+](C)(C)C)OCCCCCCCC` (centres undefined) were above 5 mM and above 5000 µM.
Take `CCCCCCCCCCCCCCCCOC(CNC(C)=O)COP(=O)([O-])OCC[N+](C)(C)C` (centres undefined): the Potency index in assay [1] was 1.43. The same compound yielded an EC10x in assay [2] of 0.35 mM. Besides, the EC50 in assay [3] was determined as 70 µM.
In assay [2], `CCCCCCCCCCCCCCCCCC(=O)NCC(COP(=O)([O-])OCC[N+](C)(C)C)OCCCCCCCC` (centres undefined) registered an EC10x above 5 mM. This compound returned an EC50 in assay [3] above 5000 µM.
In assay [2], `CCCCOC(CNC(=O)CCC)COP(=O)([O-])OCC[N+](C)(C)C` (centres undefined) showed an EC10x above 5 mM. In assay [3], this compound yielded an EC50 above 5000 µM.
On to `CCCCCCCCCCCCCCCC(=O)NCC(COP(=O)([O-])OCC[N+](C)(C)C)OCCCC` (centres undefined), for which the Potency index in assay [1] was 1.11. Further, in assay [2], the EC10x worked out at 0.48 mM. Further, in assay [3], the EC50 worked out at 90 µM.
As to `CCCCCCCC(=O)NCC(COP(=O)([O-])OCC[N+](C)(C)C)OCCCCCC` (centres undefined), the EC10x in assay [2] is above 5 mM. In assay [3], this compound registered an EC50 above 5000 µM.
In turn, `CCCCCCCCCCCCOC(CNC(C)=O)COP(=O)([O-])OCC[N+](C)(C)C` (centres undefined) showed a Potency index in assay [1] of 1.72. This compound returned an EC10x in assay [2] of 4.27 mM. The compound further returned an EC50 in assay [3] of 780 µM.
In assay [2], `CCCCCCCCCCCCCCCC(=O)NCC(COP(=O)([O-])OCC[N+](C)(C)C)OCCCCCCCCCCCC` (centres undefined) came in with an EC10x above 1 mM. In assay [3], this compound gave an EC50 above 1000 µM.
In the case of `CCCCCCCCCC(=O)NCC(COP(=O)([O-])OCC[N+](C)(C)C)OCCCC` (centres undefined), the Potency index in assay [1] amounted to 1.24. In addition, the EC10x in assay [2] is above 5 mM. In assay [4], this compound yielded a CMC of 1170 µM. Further, in assay [3], the concentration giving a half-maximal response (EC50) was found to be 3190 µM.
In assay [2], `CCCCCCCC(=O)NCC(COP(=O)([O-])OCC[N+](C)(C)C)OCCCC` (centres undefined) showed an EC10x above 5 mM. In assay [3], this compound came in with an EC50 above 5000 µM.
Compound `CCCCCCCCCCCCCCCCOC(CNC(=O)CCCCCCCCCCC)COP(=O)([O-])OCC[N+](C)(C)C` (centres undefined) gave an EC10x in assay [2] above 0.5 mM. This compound yielded an EC50 in assay [3] above 500 µM.
As for `CCCCCCCCCCCCCCCC(=O)NCC(COP(=O)([O-])OCC[N+](C)(C)C)OCCCCCC` (centres undefined), the Potency index in assay [1] was 0.6. This compound displayed an EC10x in assay [2] of 1.61 mM. The EC50 in assay [3] is 520 µM.
In the case of `CCCCCCCCCC(=O)NCC(COP(=O)([O-])OCC[N+](C)(C)C)OCCCCCCCC` (centres undefined), the Potency index in assay [1] was found to be 1.27. In addition, the EC10x in assay [5] is recorded as 1.21 mM. In addition, in assay [6], the EC50 came to 300 µM. In assay [4], this compound displayed a CMC of 55.3 µM.
In assay [1], `CCCCCCCCCCCCCC(=O)NCC(COP(=O)([O-])OCC[N+](C)(C)C)OCC` (centres undefined) had a Potency index of 2. The compound also came in with an EC10x in assay [2] of 0.89 mM. For the same compound, in assay [4], the CMC stood at 148 µM. For the same compound, the concentration giving a half-maximal response (EC50) in assay [3] was found to be 80 µM.
Consider `CCCCCCCCCCCCCCCC(=O)NCC(COP(=O)([O-])OCC[N+](C)(C)C)OCCCCCCCCCC` (centres undefined), for which, in assay [2], the EC10x is above 2 mM. This compound also had an EC50 in assay [3] above 2000 µM.
In the case of `CCCCCCCCCCCCCCCCCCOC(CNC(C)=O)COP(=O)([O-])OCC[N+](C)(C)C` (centres undefined), the Potency index in assay [1] amounted to 1.11. The EC10x in assay [2] was found to be 0.34 mM. Also, the concentration giving a half-maximal response (EC50) in assay [3] is 90 µM.
For `CCCCCCCCCC(=O)NCC(COP(=O)([O-])OCC[N+](C)(C)C)OCCCCCC` (centres undefined), the Potency index in assay [1] worked out at 2.38. Besides, the EC10x in assay [2] came out at 0.73 mM. This compound also displayed a 50% effective concentration (EC50) in assay [3] of 420 µM.
Take `CCCCCCCCCCCCCCCCOC(CNC(=O)CCCCCCCCC)COP(=O)([O-])OCC[N+](C)(C)C` (centres undefined): the EC10x in assay [2] is above 2 mM. In assay [3], this compound yielded an EC50 above 2000 µM.
`CCCCCCCCCCCCCCCCOC(CNC(=O)CCCCC)COP(=O)([O-])OCC[N+](C)(C)C` (centres undefined) yielded a Potency index in assay [1] of 0.93. For the same compound, the EC10x in assay [2] came out at 1.35 mM. Further, in assay [3], a half-maximal response (EC50) required 300 µM.
Take `CCCCCCCCCCCCOC(CNC(=O)CCCCCCCCC)COP(=O)([O-])OCC[N+](C)(C)C` (centres undefined): in assay [1], the Potency index is 1.92. Also, the EC10x in assay [2] is given as above 3 mM. The compound also came in with an EC50 in assay [3] of 1040 µM.
